ChEMBL document CHEMBL3817731, “Synthesis and investigation of novel benzimidazole derivatives as antifungal agents” (Bioorg Med Chem, 2016)
Converted amounts (≈) assume the structure as drawn. The source made the active and inactive calls. The calls are words filed in the database; no cut-off is given here.

Legend:
Aspergillus nidulans = experiment: Antifungal activity against Aspergillus nidulans ATCC 38163 after 48 hrs by CLSI M38-A2 method; assay type: functional; details: ATCC 38163, 48 h
Candida albicans [1] = experiment: Antifungal activity against Candida albicans ATCC MYA-1003 after 48 hrs by CLSI M27-A3 method; assay type: functional; details: ATCC MYA-1003, 48 h
Candida albicans [2] = experiment: Antifungal activity against Candida albicans ATCC MYA-1237 after 48 hrs by CLSI M27-A3 method; assay type: functional; details: ATCC MYA-1237, 48 h
Aspergillus terreus = experiment: Antifungal activity against Aspergillus terreus ATCC MYA3633 after 48 hrs by CLSI M38-A2 method; assay type: functional; details: ATCC MYA3633, 48 h
Aspergillus flavus = experiment: Antifungal activity against Aspergillus flavus ATCC MYA-3631 after 48 hrs by CLSI M38-A2 method; assay type: functional; details: ATCC MYA-3631, 48 h
Candida albicans [3] = experiment: Antifungal activity against Candida albicans ATCC 10231 after 48 hrs by CLSI M27-A3 method; assay type: functional; details: ATCC 10231, 48 h
Candida parapsilosis = experiment: Antifungal activity against Candida parapsilosis ATCC 22019 after 48 hrs by CLSI M27-A3 method; assay type: functional; details: Lodderomyces parapsilosis, ATCC 22019, 48 h
Pichia kudriavzevii = experiment: Antifungal activity against Candida krusei ATCC 6258 after 48 hrs by CLSI M27-A3 method; assay type: functional; details: ATCC 6258, 48 h
Candida albicans [4] = experiment: Antifungal activity against Candida albicans ATCC MYA-2876 after 48 hrs by CLSI M27-A3 method; assay type: functional; details: ATCC MYA-2876, 48 h
Candida albicans [5] = experiment: Induction of ROS production in Candida albicans ATCC 10231 at 8 to 16 ug/ml after 1 hr by DCFH-DA probe based fluorescence microscopy; assay type: functional, organism-based
Summary of the method: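 C. albicans ATCC 10231 yeast cells exposed to drug at 8 and 16 µg/mL for 1 h at 35 °C, alongside untreated and AmB controls. Cells were then stained with DCFH-DA (20 µg/mL) for 30 min in the dark. Intracellular ROS was visualised by fluorescence microscopy.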

Candida albicans [6] = experiment: Antifungal activity against Candida albicans ATCC MYA-90819 after 48 hrs by CLSI M27-A3 method; assay type: functional; details: ATCC MYA-90819, 48 h
Candida albicans [7] = experiment: Antifungal activity against Candida albicans ATCC MYA-2310 after 48 hrs by CLSI M27-A3 method; assay type: functional; details: ATCC MYA-2310, 48 h
Nakaseomyces glabratus = experiment: Antifungal activity against Candida glabrata ATCC 2001 after 48 hrs by CLSI M27-A3 method; assay type: functional; details: CBS 138, 48 h
Candida albicans [8] = experiment: Antifungal activity against Candida albicans ATCC 64124 after 48 hrs by CLSI M27-A3 method; assay type: functional; details: ATCC 64124, 48 h
Candida albicans [9] = experiment: Fungistatic activity against Candida albicans ATCC 64124 assessed as reduction in fungal population at MIC after 24 hrs by time kill assay
Candida albicans [10] = experiment: Fungistatic activity against Candida albicans ATCC 64124 assessed as reduction in fungal population at MIC upto 24 hrs by time kill assay; assay type: functional, organism-based
[11] = Cytotoxicity against human BEAS2B cells assessed as reduction in cell survival after 24 hrs by resazurin assay; assay type: cell-based; details: BEAS-2B
Summary of the method: (§1)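 Human A549 cells treated 24 h; BEAS 2B cells treated 6 h or 24 h. DMSO-treated cells served as negative control and Triton X-treated cells as positive control. Read-out was cell survival.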

Candida albicans [12] = experiment: Induction of ROS production in Candida albicans ATCC 10231 at 1 to 2 times MIC after 1 hr by DCFH-DA probe based fluorescence microscopy; assay type: functional, organism-based
Candida albicans [13] = experiment: Fungicidal activity against Candida albicans ATCC 64124 assessed as reduction in fungal population at 2 times MIC after 24 to 48 hrs by time kill assay; assay type: functional
[14] = Cytotoxicity against human BEAS2B cells assessed as reduction in cell survival after 6 hrs by resazurin assay; assay type: cell-based; details: beas-2b; summary of the method: as §1
A549 = experiment: Cytotoxicity against human A549 cells assessed as reduction in cell survival after 24 hrs by resazurin assay; assay type: cell-based; details: A549, 24 h; summary of the method: as §1
Candida albicans [15] = experiment: Fungicidal activity against Candida albicans ATCC 64124 assessed as reduction in fungal population at MIC after 9 hrs by time kill assay; assay type: functional

SMILES | MIC (Aspergillus nidulans) [µg/mL] | MIC (Candida albicans [1]) [µg/mL] | MIC (Candida albicans [2]) [µg/mL] | MIC (Aspergillus terreus) [µg/mL] | MIC (Aspergillus flavus) [µg/mL] | MIC (Candida albicans [3]) [µg/mL] | MIC (Candida parapsilosis) [µg/mL] | MIC (Pichia kudriavzevii) [µg/mL] | MIC (Candida albicans [4]) [µg/mL] | MIC (Candida albicans [6]) [µg/mL] | MIC (Candida albicans [7]) [µg/mL] | MIC (Nakaseomyces glabratus) [µg/mL] | MIC (Candida albicans [8]) [µg/mL] | Activity (Candida albicans [9]) [log10CFU] | Activity (Candida albicans [10]) | IC50 [11] [µg/mL] | Activity (Candida albicans [12]) | Activity (Candida albicans [13]) | Activity [14] | IC50 (A549) [µg/mL] | further results
CCCCCCCCCCCCN1CCN(c2ccc3nc(-c4ccc5nc(-c6ccc(O)cc6)[nH]c5c4)[nH]c3c2)CC1 | > 31.2 | > 31.2 | > 31.2 | > 31.2 | > 31.2 | > 31.2 | > 31.2 | > 31.2 | > 31.2 | > 31.2 | > 31.2 | > 31.2 | > 31.2 | – | – | – | – | – | – | – | Activity (Candida albicans [5]): inactive
CN1CCN(c2ccc3[nH]c(-c4ccc5[nH]c(-c6ccc(O)cc6)nc5c4)nc3c2)CC1 [HOECHST 33258] | 1.95 (≈ 4.59 µM) | 7.8 (≈ 18.4 µM) | 3.9 (≈ 9.19 µM) | – | 31.2 (≈ 73.5 µM) | – | 0.975 (≈ 2.3 µM) | – | 7.8 (≈ 18.4 µM) | 7.8 (≈ 18.4 µM) | 3.9 (≈ 9.19 µM) | 0.975 (≈ 2.3 µM) | – | 1 | Active | ≥ 31.2 | Active | 5 log10CFU | Non-toxic | ≥ 31.2 | –
CCOc1ccc(-c2nc3cc(-c4nc5cc(N6CCN(C)CC6)ccc5[nH]4)ccc3[nH]2)cc1 | 3.9 (≈ 8.62 µM) | 15.6 (≈ 34.5 µM) | 7.8 (≈ 17.2 µM) | 7.8 (≈ 17.2 µM) | 31.2 (≈ 68.9 µM) | 7.8 (≈ 17.2 µM) | 3.9 (≈ 8.62 µM) | 7.8 (≈ 17.2 µM) | 7.8 (≈ 17.2 µM) | 7.8 (≈ 17.2 µM) | 7.8 (≈ 17.2 µM) | 7.8 (≈ 17.2 µM) | 7.8 (≈ 17.2 µM) | 1 | Active | 1.95 (≈ 4.31 µM) | Active | 5 log10CFU | Non-toxic | 0.98 (≈ 2.17 µM) | –
C#CCOc1ccc(-c2nc3ccc(-c4nc5ccc(N6CCN(C)CC6)cc5[nH]4)cc3[nH]2)cc1 | – | – | > 31.2 | – | > 31.2 | 7.8 (≈ 16.9 µM) | 1.95 (≈ 4.22 µM) | 7.8 (≈ 16.9 µM) | 7.8 (≈ 16.9 µM) | – | 7.8 (≈ 16.9 µM) | 7.8 (≈ 16.9 µM) | 31.2 (≈ 67.5 µM) | – | – | 0.98 (≈ 2.12 µM) | – | – | Non-toxic | 15.6 (≈ 33.7 µM) | –
COc1ccc(-c2nc3cc(-c4nc5cc(N6CCN(C)CC6)ccc5[nH]4)ccc3[nH]2)cc1 | 15.6 (≈ 35.6 µM) | > 31.2 | 15.6 (≈ 35.6 µM) | 15.6 (≈ 35.6 µM) | 31.2 (≈ 71.1 µM) | 15.6 (≈ 35.6 µM) | 3.9 (≈ 8.89 µM) | 31.2 (≈ 71.1 µM) | 15.6 (≈ 35.6 µM) | 15.6 (≈ 35.6 µM) | 7.8 (≈ 17.8 µM) | 3.9 (≈ 8.89 µM) | 31.2 (≈ 71.1 µM) | – | – | 1.95 (≈ 4.45 µM) | – | – | Non-toxic | 0.98 (≈ 2.23 µM) | –
C[C@@H]1[C@H](O)[C@@H](C)/C=C/C=C/C=C/C=C/C=C/C=C/C=C/[C@H](O[C@@H]2O[C@H](C)[C@@H](O)[C@H](N)[C@@H]2O)C[C@@H]2O[C@](O)(C[C@@H](O)C[C@@H](O)[C@H](O)CC[C@@H](O)C[C@@H](O)CC(=O)O[C@H]1C)C[C@H](O)[C@H]2C(=O)O [AMPHOTERICIN B] | – | 3.9 (≈ 4.22 µM) | 3.9 (≈ 4.22 µM) | 3.9 (≈ 4.22 µM) | – | 3.9 (≈ 4.22 µM) | 1.95 (≈ 2.11 µM) | 3.9 (≈ 4.22 µM) | 1.95 (≈ 2.11 µM) | 0.975 (≈ 1.06 µM) | 1.95 (≈ 2.11 µM) | 1.95 (≈ 2.11 µM) | 3.9 (≈ 4.22 µM) | – | – | – | Active | Active | – | – | Activity (Candida albicans [15]): Active
